In ChEMBL document CHEMBL1240473, “Synthesis and bioassay of aminosulfonyl-1,3,4-oxadiazoles and their interconversion to 1,3,4-thiadiazoles” (2010):
≈ marks a conversion by molar mass, not a printed value.

Assays:
Assay type in all cases: functional
Bacillus subtilis [1] = experiment: Antimicrobial activity against Bacillus subtilis NCIM 2063 after 24 hrs by microdilution susceptibility method; conditions: NCIM 2063, 24 h
Summary of the method: (§1)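 Broth microdilution MIC with NCIM strains. Compounds and the references (chloramphenicol, antibacterial; ketoconazole, antifungal) were dissolved in DMSO at 800 and diluted two-fold from 400 down to 6.25. Wells were inoculated with the microbial suspension and incubated at 36 °C, 24 h for bacteria and 48 h for fungi. MIC was the lowest concentration with no visible growth.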

Klebsiella pneumoniae [2] = experiment: Antimicrobial activity against Klebsiella pneumoniae NCIM 2957 after 24 hrs by microdilution susceptibility method; conditions: NCIM 2957, 24 h; summary of the method: as §1
Proteus vulgaris [3] = experiment: Antimicrobial activity against Proteus vulgaris NCIM 2027 after 24 hrs by microdilution susceptibility method; conditions: NCIM 2027, 24 h
Fusarium solani [4] = experiment: Antimicrobial activity against Fusarium solani NCIM 1330 after 48 hrs by microdilution susceptibility method; conditions: NCIM 1330, 48 h; summary of the method: as §1
Curvularia lunata [5] = experiment: Antimicrobial activity against Curvularia lunata NCIM 716 after 48 hrs by microdilution susceptibility method; conditions: NCIM 716, 48 h; summary of the method: as §1
Aspergillus niger [6] = experiment: Antimicrobial activity against Aspergillus niger NCIM 596 after 48 hrs by microdilution susceptibility method; conditions: NCIM 596, 48 h; summary of the method: as §1
[7] = Antioxidant activity assessed as nitric oxide scavenging activity at 100 uM after 120 min by Griess assay
Summary of the method: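 Sodium nitroprusside (5 mM) in phosphate buffer pH 7.4 was incubated with test compound dissolved in dioxane/methanol at 25 °C for 120 min. A solvent-only control was run in parallel. Aliquots were mixed 1:1 with Griess reagent (1% sulfanilamide, 0.1% N-naphthylethylenediamine dihydrochloride, 2% o-phosphoric acid in water).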

[8] = test system: Radical scavenging activity; experiment: Antioxidant activity assessed as DPPH free radical scavenging activity at 100 uM after 20 mins
Summary of the method: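 Compound solutions were added to DPPH in dioxane/ethanol and kept at ambient temperature for 20 min, then absorbance was read at 517 nm. Percent inhibition = (A_control − A_sample)/A_control × 100, […].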

Staphylococcus aureus [9] = experiment: Antimicrobial activity against Staphylococcus aureus NCIM 5021 at 100 ug/disk after 24 hrs by agar disc-diffusion method; conditions: NCIM 5021, 24 h, read-out: DIZ
Summary of the method: (§2)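 Agar disc diffusion with NCIM strains. Sterile 6 mm filter-paper discs were moistened with compound in DMSO at 100 or 200 per disc and placed on agar plates pre-inoculated with each organism. Plates were incubated at 37 °C. Growth-inhibition zone diameter was read at 24 h for bacteria and 48 h for fungi.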

Staphylococcus aureus [10] = experiment: Antimicrobial activity against Staphylococcus aureus NCIM 5021 at 200 ug/disk after 24 hrs by agar disc-diffusion method; conditions: NCIM 5021, 24 h, read-out: DIZ; summary of the method: as §2
Bacillus subtilis [11] = experiment: Antimicrobial activity against Bacillus subtilis NCIM 2063 at 100 ug/disk after 24 hrs by agar disc-diffusion method; conditions: NCIM 2063, 24 h, read-out: DIZ; summary of the method: as §2
Bacillus subtilis [12] = experiment: Antimicrobial activity against Bacillus subtilis NCIM 2063 at 200 ug/disk after 24 hrs by agar disc-diffusion method; conditions: NCIM 2063, 24 h, read-out: DIZ; summary of the method: as §2
Klebsiella pneumoniae [13] = experiment: Antimicrobial activity against Klebsiella pneumoniae NCIM 2957 at 100 ug/disk after 24 hrs by agar disc-diffusion method; conditions: NCIM 2957, 24 h, read-out: DIZ; summary of the method: as §2
Klebsiella pneumoniae [14] = experiment: Antimicrobial activity against Klebsiella pneumoniae NCIM 2957 at 200 ug/disk after 24 hrs by agar disc-diffusion method; conditions: NCIM 2957, 24 h, read-out: DIZ; summary of the method: as §2
Proteus vulgaris [15] = experiment: Antimicrobial activity against Proteus vulgaris NCIM 2027 at 100 ug/disk after 24 hrs by agar disc-diffusion method; conditions: NCIM 2027, 24 h, read-out: DIZ
Proteus vulgaris [16] = experiment: Antimicrobial activity against Proteus vulgaris NCIM 2027 at 200 ug/disk after 24 hrs by agar disc-diffusion method; conditions: NCIM 2027, 24 h, read-out: DIZ
Fusarium solani [17] = experiment: Antimicrobial activity against Fusarium solani NCIM 1330 at 100 ug/disk after 48 hrs by agar disc-diffusion method; conditions: NCIM 1330, 48 h, read-out: DIZ; summary of the method: as §2
Fusarium solani [18] = experiment: Antimicrobial activity against Fusarium solani NCIM 1330 at 200 ug/disk after 48 hrs by agar disc-diffusion method; conditions: NCIM 1330, 48 h, read-out: DIZ; summary of the method: as §2
Curvularia lunata [19] = experiment: Antimicrobial activity against Curvularia lunata NCIM 716 at 100 ug/disk after 48 hrs by agar disc-diffusion method; conditions: NCIM 716, 48 h, read-out: DIZ; summary of the method: as §2
Curvularia lunata [20] = experiment: Antimicrobial activity against Curvularia lunata NCIM 716 at 200 ug/disk after 48 hrs by agar disc-diffusion method; conditions: NCIM 716, 48 h, read-out: DIZ; summary of the method: as §2
Aspergillus niger [21] = experiment: Antimicrobial activity against Aspergillus niger NCIM 596 at 100 ug/disk after 48 hrs by agar disc-diffusion method; conditions: NCIM 596, 48 h, read-out: DIZ; summary of the method: as §2
Aspergillus niger [22] = experiment: Antimicrobial activity against Aspergillus niger NCIM 596 at 200 ug/disk after 48 hrs by agar disc-diffusion method; conditions: NCIM 596, 48 h, read-out: DIZ; summary of the method: as §2
Staphylococcus aureus [23] = experiment: Antimicrobial activity against Staphylococcus aureus NCIM 5021 after 24 hrs by microdilution susceptibility method; conditions: NCIM 5021, 24 h; summary of the method: as §1

SMILES | MIC (Bacillus subtilis [1]) | MIC (Klebsiella pneumoniae [2]) | MIC (Proteus vulgaris [3]) | MIC (Fusarium solani [4]) | MIC (Curvularia lunata [5]) | MIC (Aspergillus niger [6]) | Activity [7] | Activity [8] | zone of inhibition at 100 µg/disc (Staphylococcus aureus [9]) | zone of inhibition at 200 µg/disc (Staphylococcus aureus [10]) | zone of inhibition at 100 µg/disc (Bacillus subtilis [11]) | zone of inhibition at 200 µg/disc (Bacillus subtilis [12]) | zone of inhibition at 100 µg/disc (Klebsiella pneumoniae [13]) | zone of inhibition at 200 µg/disc (Klebsiella pneumoniae [14]) | zone of inhibition at 100 µg/disc (Proteus vulgaris [15]) | zone of inhibition at 200 µg/disc (Proteus vulgaris [16]) | zone of inhibition at 100 µg/disc (Fusarium solani [17]) | zone of inhibition at 200 µg/disc (Fusarium solani [18]) | zone of inhibition at 100 µg/disc (Curvularia lunata [19]) | zone of inhibition at 200 µg/disc (Curvularia lunata [20]) | other results
Cc1ccc(NS(=O)(=O)Cc2nnc(CS(=O)(=O)c3ccc(C)cc3)s2)cc1 | 50 µg/mL (≈ 114 µM) | 100 µg/mL (≈ 229 µM) | 100 µg/mL (≈ 229 µM) | 50 µg/mL (≈ 114 µM) | 100 µg/mL (≈ 229 µM) | 100 µg/mL (≈ 229 µM) | 20.3% | 21.7% | 25 mm | 28 mm | 27 mm | 29 mm | 25 mm | 27 mm | 24 mm | 26 mm | 27 mm | 35 mm | 25 mm | 33 mm | zone of inhibition at 100 µg/disc (Aspergillus niger [21]): 22 mm; zone of inhibition at 200 µg/disc (Aspergillus niger [22]): 26 mm; MIC (Staphylococcus aureus [23]): 50 µg/mL (≈ 114 µM)
O=S(=O)(Cc1nnc(CS(=O)(=O)c2ccccc2)s1)Nc1ccccc1 | 25 µg/mL (≈ 61 µM) | 50 µg/mL (≈ 122 µM) | 100 µg/mL (≈ 244 µM) | 100 µg/mL (≈ 244 µM) | 100 µg/mL (≈ 244 µM) | 50 µg/mL (≈ 122 µM) | 22.6% | 23.8% | 27 mm | 30 mm | 29 mm | 31 mm | 27 mm | 29 mm | 23 mm | 26 mm | 31 mm | 33 mm | 30 mm | 32 mm | zone of inhibition at 100 µg/disc (Aspergillus niger [21]): 29 mm; zone of inhibition at 200 µg/disc (Aspergillus niger [22]): 30 mm; MIC (Staphylococcus aureus [23]): 50 µg/mL (≈ 122 µM)
O=S(=O)(Cc1nnc(-c2ccc(Cl)cc2)s1)Nc1ccc(Cl)cc1 | 100 µg/mL (≈ 250 µM) | 200 µg/mL (≈ 500 µM) | 200 µg/mL (≈ 500 µM) | 200 µg/mL (≈ 500 µM) | 100 µg/mL (≈ 250 µM) | 200 µg/mL (≈ 500 µM) | 35.7% | 34.6% | 25 mm | 27 mm | 23 mm | 26 mm | 19 mm | 22 mm | 18 mm | 20 mm | 27 mm | 30 mm | 25 mm | 27 mm | zone of inhibition at 100 µg/disc (Aspergillus niger [21]): 20 mm; zone of inhibition at 200 µg/disc (Aspergillus niger [22]): 23 mm; MIC (Staphylococcus aureus [23]): 100 µg/mL (≈ 250 µM)
